Test results reported in ChEMBL document CHEMBL1629436, “Synthesis and biological evaluation of new camptothecin derivatives obtained by modification of position 20” (Bioorg Med Chem, 2010).
Activity calls are given as the source filed them. The calls are words filed in the database; no cut-off is given here.

Assays:
[1] = organism: Mus musculus; experiment: Cytotoxicity against mouse betaD5 cells after 24 to 96 hrs by MTS assay; format: functional, cell-based
How it was run: (§1)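 Mouse transgenic lines plated at 10^3 cells/well and left 24 h to attach. Drugs diluted in medium were added for 24 or 96 h. CellTiter 96 AQueous One (MTS) reagent was then added for 1 h at 37 °C, with absorbance read at 490 nm. Each condition was run in quintuplicate, and cytotoxicity was expressed as percent of controls.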

[2] = tested on: yA7; experiment: Cytotoxicity against mouse yA7 cells after 24 to 96 hrs by MTS assay; format: functional, cell-based; how it was run: as §1
[3] = tested on: HeLa; experiment: Cytotoxicity against human HeLa cells after 72 hrs by trypan blue assay; format: functional, cell-based
How it was run: (§2)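 A-431, HeLa and HL-60 cells at 4×10^4 per well, incubated 24 h. HeLa and A-431 then received fresh medium. Graded compound concentrations were added for a further 72 h at 37 °C, 5% CO2. Viability was counted by Trypan blue exclusion. IC50 is the concentration giving 50% reduction in cell number versus control: ≥3 independent experiments, triplicate samples, mean ± SD.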

[4] = organism: Mus musculus; experiment: Induction apoptosis in mouse betaD10 cells assessed as ROS production at 10 uM/L using DCFH-DA by flow cytometry relative to control; format: functional, cell-based
How it was run: (§3)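 Transgenic mouse cells exposed to compound at 10 µmol/L. ROS generation was measured by flow cytometry using the probe DCFH-DA.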

[5] = tested on: yA7; experiment: Induction apoptosis in mouse yA7 cells assessed as ROS production at 10 uM/L using DCFH-DA by flow cytometry relative to control; format: functional, cell-based; how it was run: as §3
[6] = tested on: yD1; experiment: Induction apoptosis in mouse yD1 cells assessed as ROS production at 10 uM/L using DCFH-DA by flow cytometry relative to control; format: functional, cell-based; how it was run: as §3
[7] = tested on: yB8; experiment: Cytotoxicity against mouse yB8 cells after 24 to 96 hrs by MTS assay; format: functional, cell-based; how it was run: as §1
[8] = tested on: A2C12; experiment: Induction apoptosis in mouse A2C12 cells assessed as ROS production at 10 uM/L using DCFH-DA by flow cytometry relative to control; format: functional, cell-based; how it was run: as §3
[9] = tested on: B3; experiment: Induction apoptosis in mouse B3 cells assessed as ROS production at 10 uM/L using DCFH-DA by flow cytometry relative to control; format: functional, cell-based; how it was run: as §3
[10] = tested on: yA3; experiment: Induction apoptosis in mouse yA3 cells assessed as ROS production at 10 uM/L using DCFH-DA by flow cytometry relative to control; format: functional, cell-based; how it was run: as §3
[11] = tested on: HUVEC; experiment: Antiangiogenic activity in HUVEC cocultured with human PaSMC assessed as morphological changes up to 200 nM after 72 hrs; format: functional, cell-based
How it was run: (§4)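 Primary HUVEC (passage 5, retrovirally labelled with RFP) and pulmonary artery vSMC (passage 5) co-seeded at 5×10^4 PaSMC plus 10×10^3 HUVEC per well in EGM-2, briefly spun at 200 g, attached 3 h. Compounds were then added at final 2–200 nM, two replicates per concentration. Networks formed over 72 h at 37 °C, 5% CO2, followed by automated imaging and image analysis of tube formation.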

[12] = tested on: A2C12; experiment: Cytotoxicity against mouse A2C12 cells after 24 to 96 hrs by MTS assay; format: functional, cell-based; how it was run: as §1
[13] = tested on: A2B1; experiment: Cytotoxicity against mouse A2B1 cells after 24 to 96 hrs by MTS assay; format: functional, cell-based; how it was run: as §1
[14] = tested on: HL-60; experiment: Cytotoxicity against human HL60 cells after 72 hrs by trypan blue assay; format: functional, cell-based; settings: HL-60, 72 h; how it was run: as §2
[15] = tested on: Nucleic Acid; experiment: Binding affinity to salmon testes DNA by linear flow dichroism analysis; format: nucleic-acid assay; settings: Salmonidae
How it was run: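 Salmon testes DNA (1.9 × 10^-3 M) in ETN buffer (10 mM Tris, 10 mM NaCl, 1 mM EDTA, pH 7). Linear dichroism spectra were recorded at 25 °C over a range of [drug]/[DNA] ratios on a spectropolarimeter converted for LD.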

[16] = biological target: DNA topoisomerase 2-alpha (Homo sapiens) (UniProt P11388); experiment: Inhibition of human recombinant topoisomerase 2alpha-mediated relaxation of supercoiled pBR322 at up to 100 uM after 60 mins using ethidium bromide staining by agarose gel electrophoresis
How it was run: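 Supercoiled pBR322 (0.25 µg) with 1 U human recombinant topoisomerase IIα and test compound, 60 min at 37 °C in 20 µl reaction buffer. Stopped with SDS/bromophenol blue/glycerol plus 50 µg/mL proteinase K, 30 min at 37 °C. Separated on 1% agarose at room temperature, ethidium bromide stained (1 µg/mL, TAE), UV-visualized.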

[17] = tested on: Craf/Cmyc; experiment: Induction apoptosis in mouse Craf/Cmyc cells assessed as ROS production at 10 uM/L using DCFH-DA by flow cytometry relative to control; format: functional, cell-based; how it was run: as §3
[18] = tested on: yD12; experiment: Induction apoptosis in mouse yD12 cells assessed as ROS production at 10 uM/L using DCFH-DA by flow cytometry relative to control; format: functional, cell-based; how it was run: as §3
[19] = tested on: A-431; experiment: Cytotoxicity against human A431 cells after 72 hrs by trypan blue assay; format: functional, cell-based; settings: A-431, 72 h; how it was run: as §2
[20] = tested on: yA3; experiment: Cytotoxicity against mouse yA3 cells after 24 to 96 hrs by MTS assay; format: functional, cell-based; how it was run: as §1
[21] = tested on: B3; experiment: Cytotoxicity against mouse B3 cells after 24 to 96 hrs by MTS assay; format: functional, cell-based; how it was run: as §1
[22] = tested on: HUVEC; experiment: Antiangiogenic activity in HUVEC cocultured with human PaSMC assessed as reduction of total tube length at 125 nM after 72 hrs; format: functional; design: scale not given: the % may be the effect or the level left; how it was run: as §4
[23] = tested on: yD12; experiment: Cytotoxicity against mouse yD12 cells after 24 to 96 hrs by MTS assay; format: functional, cell-based; how it was run: as §1
[24] = organism: Mus musculus; experiment: Cytotoxicity against mouse betaD10 cells after 24 to 96 hrs by MTS assay; format: functional, cell-based; how it was run: as §1
[25] = tested on: Craf/Cmyc; experiment: Cytotoxicity against mouse Craf/Cmyc cells after 24 to 96 hrs by MTS assay; format: functional, cell-based; how it was run: as §1
[26] = tested on: yB8; experiment: Induction apoptosis in mouse yB8 cells assessed as ROS production at 10 uM/L using DCFH-DA by flow cytometry relative to control; format: functional, cell-based; how it was run: as §3
[27] = organism: Mus musculus; experiment: Induction apoptosis in mouse betaD5 cells assessed as ROS production at 10 uM/L using DCFH-DA by flow cytometry relative to control; format: functional, cell-based; how it was run: as §3
[28] = organism: Bos taurus; experiment: Inhibition of calf thymus topoisomerase 1-mediated relaxation of supercoiled pBR322 at 100 uM after 60 mins using ethidium bromide staining by agarose gel electrophoresis
How it was run: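 Supercoiled pBR322 (0.25 µg) with 2 U calf thymus topoisomerase I and test compound, 60 min at 37 °C in 20 µl reaction buffer. Stopped with SDS/bromophenol blue/glycerol plus 50 µg/mL proteinase K, 30 min at 37 °C. Run on 1% agarose at room temperature, stained with ethidium bromide 1 µg/mL in TAE, imaged under UV.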

[29] = Induction apoptosis in mouse Craf/Cmyc cells assessed as relative caspase activity at 10 uM/L after 2 hrs by rhodamine 110 fluorescence assay; format: functional
How it was run: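 Cells were pretreated with compound (10 µmol/L) for 2 h. The cell-permeable caspase substrate (Asp)2-rhodamine 110 (10 µmol/L) was then added for 2 h more. Caspase cleavage releases fluorescent rhodamine 110, and the read-out was mean fluorescence.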

Sequence of DNA topoisomerase 2-alpha (Homo sapiens) (P11388 whole entry): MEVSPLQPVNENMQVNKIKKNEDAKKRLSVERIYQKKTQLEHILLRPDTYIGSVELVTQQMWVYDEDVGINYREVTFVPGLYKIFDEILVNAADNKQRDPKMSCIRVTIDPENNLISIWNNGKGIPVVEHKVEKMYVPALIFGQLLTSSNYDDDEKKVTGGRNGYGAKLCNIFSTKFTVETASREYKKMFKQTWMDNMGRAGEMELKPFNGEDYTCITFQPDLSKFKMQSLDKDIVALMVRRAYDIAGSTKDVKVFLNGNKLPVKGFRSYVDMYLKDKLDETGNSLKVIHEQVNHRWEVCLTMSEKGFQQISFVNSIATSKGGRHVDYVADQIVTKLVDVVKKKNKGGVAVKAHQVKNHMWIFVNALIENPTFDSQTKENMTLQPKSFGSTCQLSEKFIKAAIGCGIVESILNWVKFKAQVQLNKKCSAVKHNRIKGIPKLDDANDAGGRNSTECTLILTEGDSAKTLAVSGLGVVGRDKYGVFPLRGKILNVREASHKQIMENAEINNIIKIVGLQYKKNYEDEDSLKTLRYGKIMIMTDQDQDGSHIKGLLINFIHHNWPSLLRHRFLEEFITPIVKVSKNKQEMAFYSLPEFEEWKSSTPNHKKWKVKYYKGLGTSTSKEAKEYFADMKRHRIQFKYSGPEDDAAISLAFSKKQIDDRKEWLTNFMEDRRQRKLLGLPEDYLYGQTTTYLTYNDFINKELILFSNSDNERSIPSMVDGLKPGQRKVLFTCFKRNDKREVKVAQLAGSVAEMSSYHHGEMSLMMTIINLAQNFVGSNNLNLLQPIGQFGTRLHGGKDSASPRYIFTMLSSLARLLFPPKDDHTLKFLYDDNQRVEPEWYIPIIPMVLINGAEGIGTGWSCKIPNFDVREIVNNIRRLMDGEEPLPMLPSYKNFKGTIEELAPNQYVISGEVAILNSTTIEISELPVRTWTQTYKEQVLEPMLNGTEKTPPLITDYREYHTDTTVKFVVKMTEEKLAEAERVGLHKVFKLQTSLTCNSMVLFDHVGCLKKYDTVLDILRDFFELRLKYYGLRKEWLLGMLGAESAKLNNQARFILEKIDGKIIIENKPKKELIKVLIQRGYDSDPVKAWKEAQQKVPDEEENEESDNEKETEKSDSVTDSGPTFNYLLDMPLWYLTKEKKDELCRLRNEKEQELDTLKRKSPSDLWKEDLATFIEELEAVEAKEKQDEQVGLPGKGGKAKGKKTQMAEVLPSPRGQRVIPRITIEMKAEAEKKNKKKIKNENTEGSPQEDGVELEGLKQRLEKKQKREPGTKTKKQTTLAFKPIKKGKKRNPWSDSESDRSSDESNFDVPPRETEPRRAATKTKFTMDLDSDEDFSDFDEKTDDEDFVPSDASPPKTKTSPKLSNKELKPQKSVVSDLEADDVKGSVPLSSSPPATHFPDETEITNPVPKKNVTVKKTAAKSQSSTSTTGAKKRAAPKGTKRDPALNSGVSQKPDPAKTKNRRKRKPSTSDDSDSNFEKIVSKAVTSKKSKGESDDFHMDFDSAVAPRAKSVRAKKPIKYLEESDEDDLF

Structure (SMILES)	Activity [1]	Activity [2]	IC50 [3]	Activity [6]	Activity [7]	Activity [8]	Activity [9]	Activity [10]	Activity [12]	Activity [13]	IC50 [14]	Activity [15]	Activity [16]	Activity [17]	IC50 [19]	Activity [20]	Activity [21]	Activity [23]	Activity [24]	Activity [25]	further results
CC[C@@]1(OC(=O)NCCNC(=O)CCCSSCCCC(=O)NCCNC(=O)O[C@]2(CC)C(=O)OCc3c2cc2n(c3=O)Cc3cc4ccccc4nc3-2)C(=O)OCc2c1cc1n(c2=O)Cc2cc3ccccc3nc2-1	Active	Active	170 nM	Active	Active	Active	Active	Active	Active	Active	290 nM	inactive	inactive	Active	30 nM	Active	Active	Active	Active	Active	Activity [4]: Active; Activity [5]: Active; Activity [11]: inactive; Activity [18]: Active; Activity [22]: 50%; Activity [26]: Active; Activity [27]: Active; Activity [28]: inactive
CC[C@@]1(OC(=O)NCCNC(=O)CCCCCCCCC(=O)NCCNC(=O)O[C@]2(CC)C(=O)OCc3c2cc2n(c3=O)Cc3cc4ccccc4nc3-2)C(=O)OCc2c1cc1n(c2=O)Cc2cc3ccccc3nc2-1	Active	Active	300 nM	Active	Active	Active	Active	Active	Active	Active	420 nM	inactive	inactive	Active	80 nM	Active	Active	Active	Active	Active	fold change (FC) [29]: 8; Activity [27]: Active; Activity [28]: inactive
